Published values from different studies.
Lines come from different studies, so protocols differ.
Target: Cyclin-dependent kinase 17 (CDK17, Homo sapiens, UniProt Q00537)

CN(C)c1nccc(-c2cnc3ncccn23)n1 — remaining binding (binding; 1 µM): 84%
O=C(Nc1c[nH]nc1C(=O)NC1CCNCC1)c1cc(F)cc(F)c1 — remaining binding (binding, competition with immobilised ligand; 1 µM): 20%
COc1cccc(CNC(=O)c2nc3scc(COCc4ccc(C(=O)O)cc4)c3c(=O)[nH]2)c1 — remaining binding (cell-free assay, competition with immobilised ligand; 1 µM): 87.8%
Cc1cnn2ncc(-c3ccnc(N(C)C)n3)c2c1 — remaining binding (binding; 1 µM): 100%
O=C(c1ccc(Nc2ncc(Cl)c(-c3cc4ccccc4s3)n2)cc1)N1CCC(N2CCCC2)CC1 — remaining binding (binding, competition with immobilised ligand; 1 µM): 0%
CC1CCCN1c1nccc(-c2cnn3ncccc23)n1 (stereo not drawn) — remaining binding (binding; 1 µM): 100%
O=C(c1ccc(Nc2ncc(Cl)c(-c3ccc(Cl)s3)n2)cc1)N1CCC(N2CCCC2)CC1 — remaining binding (binding, competition with immobilised ligand; 1 µM): 1.8%
c1cnn2ncc(-c3ccnc(N4CCC45COC5)n3)c2c1 — remaining binding (binding; 1 µM): 87%
COc1ncc2cc3ccccc3nc2c1C#N — remaining binding (cell-free assay, competition with immobilised ligand; 5 µM): 100%
C=CC(=O)N1CCC(C(=O)NCC(=O)N2CCN(c3nc(-c4cnc(N)nc4C(F)F)nc(N4CCOCC4)n3)CC2)CC1 — remaining binding (binding, competition with immobilised ligand; 1 µM): 89%
O=c1nc(-c2ccccn2)sc2ccccc12 — remaining binding (binding, competition with immobilised ligand; 1 µM): 100%
Nc1ncc2c(n1)-c1c([nH]c3ccc(C#CC4CC4)cc13)CCCC2 — remaining binding (binding, competition with immobilised ligand; 1 µM): 85%
C[C@@H]1CN(c2cc(-c3n[nH]c4ccc(OC5(C)CC5)cc34)ncn2)C[C@H](C)O1 — remaining binding (cell-free assay, competition with immobilised ligand; 0.1 µM): 89%
COc1cnc(Nc2cccc(S(N)(=O)=O)c2)nc1N1CCN(c2ccccc2)C(=O)C1 — remaining binding (binding, competition with immobilised ligand; 1 µM): 100%
C[C@@H](c1ccc(-n2cnc3c(N)ncnc32)cc1)N1CCc2nn(C)c(Cc3ccccc3)c2C1=O — remaining binding (binding, competition with immobilised ligand; 0.1 µM): 91%
COc1ccc2c(c1)O[C@H](c1ccc(OC)c(OC)c1)C[C@@H]2NC(=O)C1(c2ccc3c(c2)OC(F)(F)O3)CC1 — remaining binding (cell-free assay, competition with immobilised ligand; 1 µM): 100%
CN(C)c1nccc(-c2cnn3ncccc23)n1 — remaining binding (binding; 1 µM): 100%
Cc1c(NC(=O)c2cc(C(N)=O)nc3cc(F)ccc23)c(C(F)(F)F)nn1Cc1ccc(C(C)(C)C)cc1 — remaining binding (cell-free assay, competition with immobilised ligand; 1 µM): 100%
O=C(NCCCN1CCOCC1)c1ccc(Nc2nccc(-c3cc4ccccc4s3)n2)cc1 — remaining binding (binding, competition with immobilised ligand; 1 µM): 63%
CC(=O)N1CCC(c2ccc(C(=O)NC(=N)N)cc2C(F)(F)F)CC1 — remaining binding (cell-free assay, competition with immobilised ligand; 1 µM): 100%
N[C@@H]1CCN(c2nccc(-c3cnn4ncccc34)n2)C1 — remaining binding (binding; 1 µM): 100%
